Read-outs that look alike come from different tables or passages of the source.
Assays:
[1] = tested on: previously treated SCLC patients; experiment: Adverse events; assay type: in vivo, human
Outline: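 Toxicities graded by CTCAE v3.0 in adults with SCLC that had progressed after ≥2 prior chemotherapy regimens, including a platinum one. Paclitaxel 175 mg m−2 was given as a 3-h IV infusion every 3 weeks. Everolimus was given orally once daily (2.5, 5 or 10 mg) over 21-day courses. Patients were assessed weekly during cycle 1, then every 3 weeks.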

[2] = tested on: previously treated SCLC patients; assay type: in vivo, human
Outline: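 Open-label 3-level escalation of oral daily everolimus (2.5→5→10 mg) with fixed paclitaxel 175 mg m−2 every 3 weeks; up to six patients per level, no intrapatient escalation. DLT was assessed in cycle 1 and defined as: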

[3] = tested on: small-cell lung cancer (SCLC); experiment: Tumour response according to RECIST version 1.1; assay type: in vivo, human; settings: + paclitaxel
[4] = Everolimus pharmacokinetics in whole blood; assay type: in vivo, human
Outline: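 Samples were taken from six expansion-cohort patients at the MTD with paclitaxel, 10 per patient. Post-dose samples were drawn at 1, 2, 4, 6, 12 and 24 h on day 1 of cycle 2. Everolimus was quantified in whole blood by LC-MS/MS after protein precipitation.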

[5] = tested on: small-cell lung cancer (SCLC); experiment: Tumour response by phospho-Akt and phospho-S6 expression; assay type: in vivo, human; settings: everolimus + paclitaxel
Outline: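 Pretreatment tumour specimens were formalin-fixed and paraffin-embedded, cut into 4 μm sections, deparaffinised in xylene and rehydrated. Sections were immunostained on an autostainer with polymer detection, using rabbit monoclonal phospho-Akt (Ser473) at 1:80 and phospho-S6 (Ser235/236) at 1:200. Tumour response was assessed every two cycles by RECIST 1.1.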

breast cancer = settings: 10 mg everolimus daily, patients with breast cancer; ref Ellard et al, 2009; cited from earlier work
[6] = all everolimus doses (n=20), any grade, + 3-weekly paclitaxel 175 mg m^−2
[7] = everolimus 2.5 mg daily (n=6), grade 1/2, + 3-weekly paclitaxel 175 mg m^−2
[8] = everolimus 2.5 mg daily (n=6), grade 3/4, + 3-weekly paclitaxel 175 mg m^−2
[9] = everolimus 5 mg daily (n=11), grade 1/2, + 3-weekly paclitaxel 175 mg m^−2
[10] = everolimus 5 mg daily (n=11), grade 3/4, + 3-weekly paclitaxel 175 mg m^−2
[11] = everolimus 10 mg daily (n=3), grade 1/2, + 3-weekly paclitaxel 175 mg m^−2
[12] = everolimus 10 mg daily (n=3), grade 3/4, + 3-weekly paclitaxel 175 mg m^−2

## CO[C@H]1C[C@@H]2CC[C@@H](C)[C@@](O)(O2)C(=O)C(=O)N2CCCC[C@H]2C(=O)O[C@H]([C@H](C)C[C@@H]2CC[C@@H](OCCO)[C@H](OC)C2)CC(=O)[C@H](C)/C=C(\C)[C@@H](O)[C@@H](OC)C(=O)[C@H](C)C[C@H](C)/C=C/C=C/C=C/1C [everolimus]
[1]; [6]
  ALT increased (number of patients with adverse event): 6
  AST increased (number of patients with adverse event): 6
  Anorexia (number of patients with adverse event): 6
  Diarrhoea (number of patients with adverse event): 3
  Febrile neutropenia (number of patients with adverse event): 1
  Itching (number of patients with adverse event): 4
  Leukopenia (number of patients with adverse event): 15
  Neutropenia (number of patients with adverse event): 16
  Pain (number of patients with adverse event): 10
  Pneumonitis (number of patients with adverse event): 1
  Stomatitis (number of patients with adverse event): 8
[1]; [7]
  ALT increased (number of patients with adverse event): 1
  AST increased (number of patients with adverse event): 1
  Anaemia (number of patients with adverse event): 5
  Anorexia (number of patients with adverse event): 2
  Diarrhoea (number of patients with adverse event): 0
  Febrile neutropenia (number of patients with adverse event): 0
  Hyperglycemia (number of patients with adverse event): 6
  Hypertriglycemia (number of patients with adverse event): 3
  Itching (number of patients with adverse event): 0
  Leukopenia (number of patients with adverse event): 4
  Neuropathy (number of patients with adverse event): 1
  Neutropenia (number of patients with adverse event): 3
  Pain (number of patients with adverse event): 2
  Pneumonitis (number of patients with adverse event): 0
  Stomatitis (number of patients with adverse event): 2
  Thrombocytopenia (number of patients with adverse event): 2
  Vomiting (number of patients with adverse event): 0
[1]; [8]
  ALT increased (number of patients with adverse event): 0
  AST increased (number of patients with adverse event): 0
  Anaemia (number of patients with adverse event): 0
  Anorexia (number of patients with adverse event): 0
  Diarrhoea (number of patients with adverse event): 0
  Febrile neutropenia (number of patients with adverse event): 0
  Hyperglycemia (number of patients with adverse event): 0
  Hypertriglycemia (number of patients with adverse event): 0
  Itching (number of patients with adverse event): 0
  Leukopenia (number of patients with adverse event): 1
  Neuropathy (number of patients with adverse event): 0
  Neutropenia (number of patients with adverse event): 1
  Pain (number of patients with adverse event): 0
  Pneumonitis (number of patients with adverse event): 0
  Stomatitis (number of patients with adverse event): 0
  Thrombocytopenia (number of patients with adverse event): 0
  Vomiting (number of patients with adverse event): 0
[1]; [9]
  ALT increased (number of patients with adverse event): 5
  AST increased (number of patients with adverse event): 4
  Anaemia (number of patients with adverse event): 10
  Anorexia (number of patients with adverse event): 3
  Diarrhoea (number of patients with adverse event): 2
  Febrile neutropenia (number of patients with adverse event): 0
  Hyperglycemia (number of patients with adverse event): 9
  Hypertriglycemia (number of patients with adverse event): 2
  Itching (number of patients with adverse event): 2
  Leukopenia (number of patients with adverse event): 4
  Neuropathy (number of patients with adverse event): 3
  Neutropenia (number of patients with adverse event): 3
  Pain (number of patients with adverse event): 6
  Pneumonitis (number of patients with adverse event): 1
  Stomatitis (number of patients with adverse event): 5
  Thrombocytopenia (number of patients with adverse event): 3
  Vomiting (number of patients with adverse event): 2
[1]; [10]
  ALT increased (number of patients with adverse event): 0
  AST increased (number of patients with adverse event): 0
  Anaemia (number of patients with adverse event): 1
  Anorexia (number of patients with adverse event): 0
  Diarrhoea (number of patients with adverse event): 0
  Febrile neutropenia (number of patients with adverse event): 1
  Hyperglycemia (number of patients with adverse event): 0
  Hypertriglycemia (number of patients with adverse event): 0
  Itching (number of patients with adverse event): 0
  Leukopenia (number of patients with adverse event): 4
  Neuropathy (number of patients with adverse event): 1
  Neutropenia (number of patients with adverse event): 6
  Pain (number of patients with adverse event): 0
  Pneumonitis (number of patients with adverse event): 0
  Stomatitis (number of patients with adverse event): 0
  Thrombocytopenia (number of patients with adverse event): 1
  Vomiting (number of patients with adverse event): 0
[1]; [11]
  ALT increased (number of patients with adverse event): 0
  AST increased (number of patients with adverse event): 1
  Anaemia (number of patients with adverse event): 3
  Anorexia (number of patients with adverse event): 1
  Diarrhoea (number of patients with adverse event): 1
  Febrile neutropenia (number of patients with adverse event): 0
  Hyperglycemia (number of patients with adverse event): 2
  Hypertriglycemia (number of patients with adverse event): 2
  Itching (number of patients with adverse event): 2
  Leukopenia (number of patients with adverse event): 2
  Neuropathy (number of patients with adverse event): 2
  Neutropenia (number of patients with adverse event): 1
  Pain (number of patients with adverse event): 2
  Pneumonitis (number of patients with adverse event): 0
  Stomatitis (number of patients with adverse event): 1
  Thrombocytopenia (number of patients with adverse event): 2
  Vomiting (number of patients with adverse event): 0
[1]; [12]
  ALT increased (number of patients with adverse event): 0
  AST increased (number of patients with adverse event): 0
  Anaemia (number of patients with adverse event): 0
  Anorexia (number of patients with adverse event): 0
  Diarrhoea (number of patients with adverse event): 0
  Febrile neutropenia (number of patients with adverse event): 0
  Hyperglycemia (number of patients with adverse event): 1
  Hypertriglycemia (number of patients with adverse event): 0
  Itching (number of patients with adverse event): 0
  Leukopenia (number of patients with adverse event): 0
  Neuropathy (number of patients with adverse event): 0
  Neutropenia (number of patients with adverse event): 2
  Pain (number of patients with adverse event): 0
  Pneumonitis (number of patients with adverse event): 0
  Stomatitis (number of patients with adverse event): 0
  Thrombocytopenia (number of patients with adverse event): 2
  Vomiting (number of patients with adverse event): 0
[2]; [6]
  Dose-limiting toxicity, cycle 1: Hyperglycemia (number of patients): 1
  Dose-limiting toxicity, cycle 1: Thrombocytopenia (number of patients): 2
[2]; dose level 1 (everolimus 2.5 mg daily), six patients, + 3-weekly paclitaxel 175 mg m^−2
  Patients who experienced DLT in cycle 1: None
[2]; [7]
  Dose-limiting toxicity, cycle 1: Hyperglycemia (number of patients): 0
  Dose-limiting toxicity, cycle 1: Thrombocytopenia (number of patients): 0
[2]; [8]
  Dose-limiting toxicity, cycle 1: Hyperglycemia (number of patients): 0
  Dose-limiting toxicity, cycle 1: Thrombocytopenia (number of patients): 0
[2]; [9]
  Dose-limiting toxicity, cycle 1: Hyperglycemia (number of patients): 0
  Dose-limiting toxicity, cycle 1: Thrombocytopenia (number of patients): 0
[2]; [10]
  Dose-limiting toxicity, cycle 1: Hyperglycemia (number of patients): 0
[2]; [11]
  Dose-limiting toxicity, cycle 1: Hyperglycemia (number of patients): 0
  Dose-limiting toxicity, cycle 1: Thrombocytopenia (number of patients): 0
[2]; [12]
  Dose-limiting toxicity, cycle 1: Hyperglycemia (number of patients): 1
  Dose-limiting toxicity, cycle 1: Thrombocytopenia (number of patients): 1
[2]; level 2 = everolimus 5 mg daily + 3-weekly paclitaxel 175 mg m^−2
  MTD and recommended phase-2 dose (dose level): level 2
[2]; once daily, in combination with paclitaxel 175 mg m^−2 every 3 weeks
  Maximum tolerated dose (MTD) of everolimus: 5 mg
[3]; dose level 1 (everolimus 2.5 mg daily), one out of 6 patients
  Objective response rate: 17%
[3]; dose level 2 (everolimus 5 mg daily), 2 out of 10 patients
  Objective response rate: 20%
[3]; dose level 3 (everolimus 10 mg daily), 2 out of 3 patients
  Objective response rate: 67%
[4]; all parameters except Cmin, everolimus 5 mg daily with paclitaxel
  Interpatient coefficient of variation of pharmacokinetic parameters: less than 40%
[4]; everolimus 5 mg daily with paclitaxel
  Interpatient coefficient of variation of Cmin: 52%
[4]; human, whole blood, po, 5 mg
  AUC(0-t): 284 ng·h/mL
  Cmax: 24.4 ng/mL
  Tmax: 0.98 to 6.02 h
[5]
  Response in phospho-S6-negative group (responders/patients): 1/3
  Response in phospho-S6-positive group (responders/patients): 1/3
[5]; four patients
  Objective responses in patients with phospho-Akt-negative tumours: two objective responses
[5]; two patients (one stable and one progressive disease)
  Objective response in phospho-Akt-positive patients: No objective response
Breast cancer
  Response rate: 12%
